In brackets after ≈: the same amount, converted by molar mass. One block for each compound: values may come before it. Activity calls are given as the source filed them. The calls are words filed in the database; no cut-off is given here.
Tests used:
[1] = Solubility in phosphate buffer at 37 degC; format: physicochemical
Outline: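 Maximum solubility was measured in 0.1 M phosphate buffer at pH 7.4 and 37 °C.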

NIH3T3 = test: Cytotoxicity against mouse embryonic fibroblast NIH3T3 cell line; format: functional, cell-based
LOX IMVI [2] = test: Cytotoxicity against human melanoma cancer LOXIMVI cell line; format: functional
Outline: (§1)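 Cells grown 24 h at 37 °C in RPMI 1640 with 5% FBS and 2 mM L-glutamine before dosing. Compounds were diluted from DMSO stocks to 10^-8 to 10^-4 M (five log concentrations) and incubated 48 h. Cells were TCA-fixed and stained with sulforhodamine B, with OD read at 515 nm. GI50, TGI and LC50 come from percent growth versus log concentration curves.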

HCT-15 [3] = test: Cytotoxicity against human colon cancer HCT15 cell line; format: functional; settings: for CC50: read-out: LC50 (the source's name); outline: as §1
OVCAR-3 [4] = test: Cytotoxicity against human ovarian cancer OVACAR3 cell line; format: functional; settings: for CC50: read-out: LC50 (the source's name); outline: as §1
CAKI-1 [5] = test: Cytotoxicity against human renal cancer CAKI1 cell line; format: functional; settings: for CC50: read-out: LC50 (the source's name); outline: as §1
HL-60 = test: Inhibition of human myeloid leukemia HL60 cell viability; format: functional, cell-based
CAKI-1 [6] = test: Cytotoxicity against human renal cancer CAKI1 cell line at 100 uM; format: functional, cell-based; outline: as §1
HCT-15 [7] = test: Cytotoxicity against human colon cancer HCT15 cell line at 100 uM; format: functional, cell-based; outline: as §1
LOX IMVI [8] = test: Cytotoxicity against human melanoma cancer LOXIMVI cell line at 100 uM; format: functional, cell-based; outline: as §1
OVCAR-3 [9] = test: Cytotoxicity against human ovarian cancer OVACAR3 cell line at 100 uM; format: functional, cell-based; outline: as §1

Compound: CN(C)/[N+]([O-])=N/Oc1cc(Nc2cccc(C(=O)O)c2)c([N+](=O)[O-])cc1[N+](=O)[O-]
solubility [1]: > 2000 µM
IC50 (NIH3T3): 80 µM
LC50 (concentration giving 50% net cell kill) (LOX IMVI [2]): 60 µM
GI50 (HCT-15 [3]): 20 µM
TGI (HCT-15 [3]): 36 µM
CC50 (HCT-15 [3]): 68 µM
GI50 (OVCAR-3 [4]): 3.9 µM
TGI (OVCAR-3 [4]): 30 µM
CC50 (OVCAR-3 [4]): 58 µM
GI50 (CAKI-1 [5]): 2.2 µM
TGI (CAKI-1 [5]): 51 µM
CC50 (CAKI-1 [5]): > 100 µM

Compound: CN(C)/[N+]([O-])=N/Oc1cc(Nc2ccc(C(=O)O)cc2)c([N+](=O)[O-])cc1[N+](=O)[O-]
solubility [1]: > 3000 µM
IC50 (NIH3T3): 73 µM
GI50 (OVCAR-3 [4]): 5.5 µM
TGI (OVCAR-3 [4]): 9 µM
CC50 (OVCAR-3 [4]): 100 µM
IC50 (HL-60): 9.1 µM

solubility [1]: 3000 µM (≈ 1260 µg/mL)
IC50 (HL-60): 11.6 µM
Compound: CN(c1cccc(C(=O)O)c1)c1cc(O/N=[N+](\[O-])N(C)C)c([N+](=O)[O-])cc1[N+](=O)[O-]
IC50 (NIH3T3): 83 µM
Activity (CAKI-1 [6]): inactive
Activity (HCT-15 [7]): inactive
Activity (LOX IMVI [8]): inactive
Activity (OVCAR-3 [9]): inactive

Compound: CNc1ccc(C(=O)Oc2cc(O/N=[N+](\[O-])N(C)C)c([N+](=O)[O-])cc2[N+](=O)[O-])cc1
solubility [1]: < 2 µM
IC50 (NIH3T3): 5.6 µM
GI50 (LOX IMVI [2]): 1.9 µM
TGI (LOX IMVI [2]): 4.4 µM
GI50 (HCT-15 [3]): 2 µM
TGI (HCT-15 [3]): 5.3 µM
CC50 (HCT-15 [3]): 19 µM
GI50 (OVCAR-3 [4]): 2.6 µM
TGI (OVCAR-3 [4]): 6.9 µM
CC50 (OVCAR-3 [4]): 2.6 µM
IC50 (HL-60): 6.3 µM
GI50 (CAKI-1 [5]): 1.8 µM
TGI (CAKI-1 [5]): 4 µM
CC50 (CAKI-1 [5]): 8.9 µM
